System: not listed separately
Assay: Area under the concentration-time curve for 0-4 hr after 2 mg/kg po in rat
Assay type: ADME, organism-based
Parameters: time < 4 hr, dose 2 mg/kg, route oral
Conditions: in vivo
Outline: (§1)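 Male Sprague-Dawley rats (~300 g) gavaged at 2 mg/kg (5 mL/kg of 0.5% methocel A4C suspension), five rats; one rat culled per time point up to 4 h for blood. Samples get internal standard and are extracted into ethyl acetate, then LC-MS single ion recording.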

| Structure (SMILES) | AUC(0-t) at 4 h [µg·h/mL] |
| --- | --- |
| Fc1ccc(-c2[nH]c3cc(F)ccc3c2[C@@H]2CNCC[C@H]2F)cc1 | 0.35 |

Biological target: D(2) dopamine receptor (Homo sapiens, UniProt P14416)
Assay: Ability to displace [3H]spiperone binding to CHO cells stably expressing dopamine receptor D2
Assay type: cell-based
Conditions: not given

Sequence of D(2) dopamine receptor (P14416 whole entry): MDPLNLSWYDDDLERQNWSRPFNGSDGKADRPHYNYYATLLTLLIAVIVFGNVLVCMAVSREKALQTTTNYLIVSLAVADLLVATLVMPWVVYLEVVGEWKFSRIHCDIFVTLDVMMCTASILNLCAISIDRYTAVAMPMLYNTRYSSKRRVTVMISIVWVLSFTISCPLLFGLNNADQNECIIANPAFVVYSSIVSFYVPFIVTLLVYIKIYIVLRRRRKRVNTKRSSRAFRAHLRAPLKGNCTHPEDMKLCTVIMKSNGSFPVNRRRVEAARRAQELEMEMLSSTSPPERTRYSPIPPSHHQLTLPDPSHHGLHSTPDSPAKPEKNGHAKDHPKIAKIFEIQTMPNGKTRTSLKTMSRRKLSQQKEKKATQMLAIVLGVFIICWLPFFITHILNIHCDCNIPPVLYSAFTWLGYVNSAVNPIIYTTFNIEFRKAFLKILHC

| Structure (SMILES) | Ki [nM] |
| --- | --- |
| F[C@H]1CCNC[C@@H]1c1c(-c2ccccc2)[nH]c2ccccc12 | > 1700 |
| Fc1ccc2c([C@@H]3CNCC[C@H]3F)c(-c3ccoc3)[nH]c2c1 | > 1600 |
| Fc1ccc(-c2[nH]c3cc(F)ccc3c2C2CCCNC2)cc1 (configuration not stated) | 28 |
| CN1CCN(C)C(c2c(-c3ccccc3)[nH]c3ccccc23)C1 (configuration not stated) | > 1600 |

Further lines, results first:

| Ki [nM] | Structure (SMILES) |
| --- | --- |
| > 1600 | O[C@@H]1CCNC[C@H]1c1c(-c2ccccc2)[nH]c2ccccc12 |
| > 1600 | c1ccc(-c2[nH]c3ccccc3c2C2CCNCC2)cc1 |
| 1600 | c1ccc(-c2[nH]c3ccccc3c2C2CNCCO2)cc1 (configuration not stated) |
| 900 | Fc1ccc(-c2[nH]c3cc(F)ccc3c2[C@@H]2CNCC[C@H]2F)cc1 |

System: not listed separately
Assay: Maximum blood concentration after oral dosing at 2 mg/kg in rat
Assay type: ADME, organism-based
Parameters: dose 2 mg/kg, route oral
Conditions: not given
Outline: as §1

| Structure (SMILES) | Cmax [µg/mL] |
| --- | --- |
| Fc1ccc(-c2[nH]c3cc(F)ccc3c2[C@@H]2CNCC[C@H]2F)cc1 | 0.149 |

Biological target: 5-hydroxytryptamine receptor 2A (Homo sapiens, UniProt P28223)
Assay: Ability to displace [3H]ketanserin binding to human 5-hydroxytryptamine 2A receptor stably expressed in CHO cells
Assay type: cell-based
Conditions: not given
Outline: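 Membranes from CHO cells stably expressing human 5-HT2A, homogenized in 50 mM Tris-HCl pH 7.5, at 2 mg wet weight/mL. Ki from nonlinear least-squares regression, geometric mean of at least three determinations.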

Sequence of 5-hydroxytryptamine receptor 2A (P28223 whole entry): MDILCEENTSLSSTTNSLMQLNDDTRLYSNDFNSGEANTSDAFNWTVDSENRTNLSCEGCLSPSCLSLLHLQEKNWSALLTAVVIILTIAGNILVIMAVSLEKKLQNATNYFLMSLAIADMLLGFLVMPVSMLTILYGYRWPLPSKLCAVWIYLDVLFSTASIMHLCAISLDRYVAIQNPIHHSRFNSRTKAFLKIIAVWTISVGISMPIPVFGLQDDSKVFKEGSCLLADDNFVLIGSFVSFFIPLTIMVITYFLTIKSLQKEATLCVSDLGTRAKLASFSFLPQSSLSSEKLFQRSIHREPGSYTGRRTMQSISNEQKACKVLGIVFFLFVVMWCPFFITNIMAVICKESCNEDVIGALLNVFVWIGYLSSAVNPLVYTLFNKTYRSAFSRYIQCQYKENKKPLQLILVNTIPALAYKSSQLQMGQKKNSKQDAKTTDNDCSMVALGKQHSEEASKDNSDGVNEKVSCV

| Structure (SMILES) | Ki [nM] |
| --- | --- |
| F[C@H]1CCNC[C@@H]1c1c(-c2ccccc2)[nH]c2ccccc12 | 220 |
| Fc1ccc2c([C@@H]3CNCC[C@H]3F)c(-c3ccoc3)[nH]c2c1 | 0.54 |
| Fc1ccc(-c2[nH]c3cc(F)ccc3c2C2CCCNC2)cc1 (configuration not stated) | 0.09 |
| CN1CCN(C)C(c2c(-c3ccccc3)[nH]c3ccccc23)C1 (configuration not stated) | 320 |

Second part, the compound after the results:

| Ki [nM] | Structure (SMILES) |
| --- | --- |
| 3.3 | O[C@@H]1CCNC[C@H]1c1c(-c2ccccc2)[nH]c2ccccc12 |
| 18 | c1ccc(-c2[nH]c3ccccc3c2C2CNCCO2)cc1 (configuration not stated) |
| 0.12 | Fc1ccc(-c2[nH]c3cc(F)ccc3c2[C@@H]2CNCC[C@H]2F)cc1 |

Biological target: T1, 5-hydroxytryptamine receptor 2C (Homo sapiens, UniProt P28335)
T1 sequence (P28335 whole entry): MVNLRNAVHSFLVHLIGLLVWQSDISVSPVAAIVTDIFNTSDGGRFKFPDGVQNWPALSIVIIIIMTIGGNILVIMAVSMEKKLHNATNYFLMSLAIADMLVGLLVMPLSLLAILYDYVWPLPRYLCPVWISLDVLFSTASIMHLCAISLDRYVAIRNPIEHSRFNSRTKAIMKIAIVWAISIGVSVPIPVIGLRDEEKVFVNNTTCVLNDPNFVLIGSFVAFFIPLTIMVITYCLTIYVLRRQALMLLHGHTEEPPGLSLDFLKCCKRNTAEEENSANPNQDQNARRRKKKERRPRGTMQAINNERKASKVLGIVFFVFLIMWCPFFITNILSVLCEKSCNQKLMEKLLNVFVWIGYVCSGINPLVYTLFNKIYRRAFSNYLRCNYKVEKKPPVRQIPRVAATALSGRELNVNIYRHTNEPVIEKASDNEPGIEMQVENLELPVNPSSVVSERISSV
Assay: Ability to displace [3H]mesulergine binding to human 5-hydroxytryptamine 2C receptor stably expressed in CHO cells
Assay type: cell-based
Conditions: not given

| Structure (SMILES) | Ki [nM] |
| --- | --- |
| c1ccc(-c2[nH]c3ccccc3c2C2CCNCC2)cc1 | 400 |
| Fc1ccc(-c2[nH]c3cc(F)ccc3c2C2CCCNC2)cc1 (configuration not stated) | 16 |
| Fc1ccc(-c2[nH]c3cc(F)ccc3c2[C@@H]2CNCC[C@H]2F)cc1 | 19 |

Biological target: T2, Adrenergic receptor alpha-1 (Rattus norvegicus, UniProt P15823+P23944+P43140)
T2 sequence (P15823 whole entry): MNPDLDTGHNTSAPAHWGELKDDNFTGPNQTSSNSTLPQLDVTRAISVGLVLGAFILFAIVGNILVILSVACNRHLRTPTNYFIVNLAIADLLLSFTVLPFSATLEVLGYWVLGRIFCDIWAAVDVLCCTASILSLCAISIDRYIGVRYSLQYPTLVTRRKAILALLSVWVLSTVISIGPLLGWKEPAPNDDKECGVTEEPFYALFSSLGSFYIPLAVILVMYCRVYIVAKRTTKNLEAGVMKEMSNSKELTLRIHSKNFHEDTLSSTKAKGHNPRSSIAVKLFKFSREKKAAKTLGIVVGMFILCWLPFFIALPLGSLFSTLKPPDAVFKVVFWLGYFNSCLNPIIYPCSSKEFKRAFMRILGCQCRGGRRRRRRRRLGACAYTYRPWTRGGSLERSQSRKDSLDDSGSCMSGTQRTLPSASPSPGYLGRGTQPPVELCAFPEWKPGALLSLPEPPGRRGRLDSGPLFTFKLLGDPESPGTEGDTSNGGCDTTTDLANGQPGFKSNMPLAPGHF
T2 sequence (P23944 whole entry): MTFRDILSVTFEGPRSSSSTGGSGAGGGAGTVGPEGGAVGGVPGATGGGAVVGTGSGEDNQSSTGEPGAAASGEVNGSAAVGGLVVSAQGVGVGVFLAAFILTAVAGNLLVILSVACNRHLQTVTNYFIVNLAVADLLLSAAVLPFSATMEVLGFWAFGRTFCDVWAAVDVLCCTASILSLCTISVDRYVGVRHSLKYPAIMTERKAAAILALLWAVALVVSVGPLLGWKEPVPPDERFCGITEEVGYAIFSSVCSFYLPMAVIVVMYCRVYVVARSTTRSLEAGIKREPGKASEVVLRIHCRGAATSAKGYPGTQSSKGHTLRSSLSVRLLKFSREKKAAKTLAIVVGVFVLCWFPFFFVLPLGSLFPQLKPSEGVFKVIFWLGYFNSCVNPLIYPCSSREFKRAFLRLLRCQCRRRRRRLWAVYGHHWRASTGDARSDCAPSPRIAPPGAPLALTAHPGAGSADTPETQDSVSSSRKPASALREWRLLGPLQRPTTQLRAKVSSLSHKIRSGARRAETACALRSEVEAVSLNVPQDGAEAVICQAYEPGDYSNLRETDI
T2 sequence (P43140 whole entry): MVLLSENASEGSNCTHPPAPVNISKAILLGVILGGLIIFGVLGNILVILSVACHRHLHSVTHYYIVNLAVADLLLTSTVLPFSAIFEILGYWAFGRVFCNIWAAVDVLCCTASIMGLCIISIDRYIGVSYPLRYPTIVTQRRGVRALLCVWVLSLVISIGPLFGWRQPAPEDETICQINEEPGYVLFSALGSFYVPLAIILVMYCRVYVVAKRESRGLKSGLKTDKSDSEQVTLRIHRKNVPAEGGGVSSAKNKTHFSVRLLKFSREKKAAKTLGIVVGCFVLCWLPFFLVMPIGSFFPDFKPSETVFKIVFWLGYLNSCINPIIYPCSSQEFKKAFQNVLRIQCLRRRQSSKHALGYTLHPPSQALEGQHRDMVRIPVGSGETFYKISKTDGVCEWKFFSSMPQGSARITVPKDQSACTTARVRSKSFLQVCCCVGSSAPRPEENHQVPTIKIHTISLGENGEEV
Assay: Ability to displace [3H]-prazosin binding to rat cortical membranes expressing Alpha-1 adrenergic receptors
Conditions: not given

| Structure (SMILES) | Ki [nM] |
| --- | --- |
| Fc1ccc2c([C@@H]3CNCC[C@H]3F)c(-c3ccoc3)[nH]c2c1 | 3.6 |
| Fc1ccc(-c2[nH]c3cc(F)ccc3c2C2CCCNC2)cc1 (configuration not stated) | 1.1 |

The next lines start with the values.

| Ki [nM] | Structure (SMILES) |
| --- | --- |
| 2100 | c1ccc(-c2[nH]c3ccccc3c2C2CCNCC2)cc1 |
| 2.9 | Fc1ccc(-c2[nH]c3cc(F)ccc3c2[C@@H]2CNCC[C@H]2F)cc1 |

Biological target: Voltage-gated inwardly rectifying potassium channel KCNH2 (Homo sapiens, UniProt Q12809)
Assay: Displacement of [3H]dofetilide from HEK cells expressing hERG voltage dependent IKr potassium channel Kv11.1
Conditions: not given

Sequence of Voltage-gated inwardly rectifying potassium channel KCNH2 (Q12809 whole entry): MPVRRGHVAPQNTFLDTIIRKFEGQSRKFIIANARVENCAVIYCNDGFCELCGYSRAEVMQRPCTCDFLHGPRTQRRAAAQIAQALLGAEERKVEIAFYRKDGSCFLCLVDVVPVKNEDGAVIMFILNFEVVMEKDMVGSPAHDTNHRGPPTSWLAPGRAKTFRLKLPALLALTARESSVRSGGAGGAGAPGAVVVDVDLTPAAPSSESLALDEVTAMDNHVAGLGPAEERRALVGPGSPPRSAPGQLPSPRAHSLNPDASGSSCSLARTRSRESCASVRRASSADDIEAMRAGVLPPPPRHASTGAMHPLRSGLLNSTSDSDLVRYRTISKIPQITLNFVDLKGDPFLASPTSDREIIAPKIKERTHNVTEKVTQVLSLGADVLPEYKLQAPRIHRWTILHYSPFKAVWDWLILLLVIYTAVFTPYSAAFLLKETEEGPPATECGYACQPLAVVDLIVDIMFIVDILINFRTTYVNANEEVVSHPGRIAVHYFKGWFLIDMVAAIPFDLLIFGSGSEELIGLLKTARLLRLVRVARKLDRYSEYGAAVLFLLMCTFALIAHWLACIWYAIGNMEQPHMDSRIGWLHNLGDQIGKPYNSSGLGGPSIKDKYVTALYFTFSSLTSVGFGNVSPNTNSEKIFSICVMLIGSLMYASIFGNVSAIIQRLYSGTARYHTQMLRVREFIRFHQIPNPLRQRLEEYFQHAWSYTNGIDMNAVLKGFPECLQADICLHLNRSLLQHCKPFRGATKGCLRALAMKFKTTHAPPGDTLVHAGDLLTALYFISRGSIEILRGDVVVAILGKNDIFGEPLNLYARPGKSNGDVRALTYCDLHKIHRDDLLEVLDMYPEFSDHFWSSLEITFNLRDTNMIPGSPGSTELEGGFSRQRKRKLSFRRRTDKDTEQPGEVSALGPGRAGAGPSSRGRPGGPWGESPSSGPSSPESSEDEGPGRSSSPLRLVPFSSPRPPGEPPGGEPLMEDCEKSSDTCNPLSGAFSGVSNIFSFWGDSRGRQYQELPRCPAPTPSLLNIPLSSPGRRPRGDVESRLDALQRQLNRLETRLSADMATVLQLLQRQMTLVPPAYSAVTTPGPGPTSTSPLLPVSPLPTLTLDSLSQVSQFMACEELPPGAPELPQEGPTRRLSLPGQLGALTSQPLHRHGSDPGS

| Structure (SMILES) | Ki [nM] |
| --- | --- |
| c1ccc(-c2[nH]c3ccccc3c2C2CCNCC2)cc1 | 5700 |
| Fc1ccc(-c2[nH]c3cc(F)ccc3c2C2CCCNC2)cc1 (configuration not stated) | 1300 |
| Fc1ccc(-c2[nH]c3cc(F)ccc3c2[C@@H]2CNCC[C@H]2F)cc1 | 1600 |
